Source: ChEMBL document CHEMBL1137984, “Structure-activity relationship of heterobase-modified 2'-C-methyl ribonucleosides as inhibitors of hepatitis C virus RNA replication” (J Med Chem, 2004)

What was measured:
[1] = Clearance in rats when administered at a dose of 1 mg/kg i.v. and […] p.o.; format: ADME, organism-based; parameters: dose 1 mg/kg; settings: rat, in vivo, iv
How it was run: (§1)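 Male CRL rats; single intravenous dose of 1.0 mg/kg (N = 2) and oral dose at […] (N = 3). Plasma sampled and analysed by a method described earlier; clearance, half-life, Cmax, Tmax and %F derived from plasma levels.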

Nucleic Acid = assay: Inhibition of HCV RNA replication in a subgenomic bicistronic replicon assay in HB-1 cells; format: functional, cell-based, Hepacivirus hominis; settings: Hepatitis C virus, HB1
How it was run: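 Subgenomic bicistronic HCV replicon in HB-1 cells; viral RNA quantified by in situ RNase protection assay after 24 h of nucleoside treatment. EC50 averaged over at least two independent potency determinations. Nucleosides purified by preparative RP-HPLC, purity generally >98%.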

[2] = Cytotoxicity against HB-1 cells in an MTS-based assay; format: functional; settings: HB1
[3] = Oral bioavailability in rat; format: ADME, organism-based; settings: in vivo; how it was run: as §1
[4] = Cmax value in rats; format: ADME, organism-based; settings: rat, in vivo; how it was run: as §1
[5] = Half-life in rats; format: ADME; settings: rat, in vivo; how it was run: as §1
[6] = Tmax value in rats; format: ADME; settings: rat, in vivo; how it was run: as §1
Hepatitis C virus = assay: Compound was tested for the inhibition of HCV NS5B-mediated RNA synthesis; format: functional, Hepacivirus hominis
How it was run: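 Enzymatic activity of HCV NS5B Δ21 measured with nucleoside 5'-triphosphates as inhibitors, by an earlier protocol. Triphosphates purified by anion exchange, desalted by RP-HPLC, >90% pure, identity confirmed by MS. IC50 averaged over at least three separate determinations.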

Compound | EC50 (Nucleic Acid) | CC50 [2] | also measured
C[C@@]1(O)[C@H](O)[C@@H](CO)O[C@H]1n1cc(F)c2c(N)ncnc21 | 0.07 µM | > 100 µM | Clearance [1]: 44 mL/min/kg; bioavailability [3]: 51%; Cmax [4]: 600 nM; half-life [5]: 306 min; Tmax [6]: 30 min
C[C@@]1(O)[C@H](O)[C@@H](CO)O[C@H]1n1ccc2c(N)nccc21 | > 100 µM | > 100 µM | 
C[C@@]1(O)[C@H](O)[C@@H](CO)O[C@H]1n1cc(Cl)c2c(N)ncnc21 | 0.13 µM | ~50 µM | 
C[C@@]1(O)[C@H](O)[C@@H](CO)O[C@H]1n1ccc2c(N)nc(N)nc21 | 100 µM | > 100 µM | 
C[C@@]1(O)[C@H](O)[C@@H](CO)O[C@H]1n1cc(C(=O)O)c2c(N)ncnc21 | 70 µM | > 100 µM | 
C[C@@]1(O)[C@H](O)[C@@H](CO)O[C@H]1n1ncc2c(N)ncnc21 | > 100 µM | > 100 µM | 
C[C@]1(O)C(n2cc(C(N)=O)c3c(N)ncnc32)O[C@H](CO)[C@H]1O (stereo partly drawn) | 0.08 µM | ~33 µM | 
C[C@@]1(O)[C@H](O)[C@@H](CO)O[C@H]1n1ccc2c(N)nc(F)nc21 | 100 µM | > 100 µM | 
C[C@@]1(O)[C@H](O)[C@@H](CO)O[C@H]1n1cc(Cl)c2c(O)nc(N)nc21 | > 100 µM | > 100 µM | 
C[C@@]1(O)[C@H](O)[C@@H](CO)O[C@H]1n1ccc2c(N)ncnc21 [BETA-2'-C-METHYL-7-DEAZA-ADENOSINE] | 0.25 µM | > 100 µM | 
C[C@@]1(O)[C@H](O)[C@@H](CO)O[C@H]1n1cnc2c(=O)[nH]c(N)nc21 [2'-B-METHYL-GUANOSINE] | 3.5 µM | > 100 µM | IC50 (Hepatitis C virus): 0.13 µM; bioavailability [3]: 85%
C[C@@]1(O)[C@H](O)[C@@H](CO)O[C@H]1n1cnc2c(N)ncnc21 | 0.26 µM | > 100 µM | Clearance [1]: > 200 mL/min/kg; IC50 (Hepatitis C virus): 1.9 µM; bioavailability [3]: 0%; half-life [5]: 18 min
C[C@@]1(O)[C@H](O)[C@@H](CO)O[C@H]1n1ccc2c(O)nc(N)nc21 | > 100 µM | > 100 µM | 
Cc1cn([C@@H]2O[C@H](CO)[C@@H](O)[C@@]2(C)O)c2ncnc(N)c12 | 34 µM | > 100 µM | 
C[C@@]1(O)[C@H](O)[C@@H](CO)O[C@H]1n1cc(Br)c2c(N)ncnc21 | 0.24 µM | 40 µM | 
C[C@]1(O)C(n2cc(C#N)c3c(N)ncnc32)O[C@H](CO)[C@H]1O (stereo partly drawn) | 3.1 µM | ~50 µM | 
